# Activity calls are given as the source filed them. The rule behind the calls is not given here.
# Test system: not listed separately
# Assay: Selectivity ratio of IC50 for Leishmania major pteridine reductase 1 to IC50 for N-terminal His-tagged Trypanosoma brucei pteridine reductase 1
# Details: not given
row,Compound,Ratio IC50
1,Nc1nc2ccc(C(=O)N(Cc3ccccc3)Cc3ccc(Cl)c(Cl)c3)cc2s1,2 to 100
2,Nc1nc2ccc(C(=O)NCCc3c[nH]c4ccccc34)cc2s1,2 to 100
3,COC(=O)c1ccc(CS(=O)(=O)c2ccc3nc(N)sc3c2)cc1,2 to 100
4,Nc1nc2ccc(C(=O)NC(c3ccccc3)c3ccccc3)cc2s1,2 to 100

# Target: Cytochrome P450 2C9 (Homo sapiens, UniProt P11712)
# Assay: Inhibition of human CYP2C9 expressed in baculovirus infected insect cells using beetle D-luciferin as substrate preincubated for 30 mins followed by NADPH addition and measured after 30 mins by CYP450-Glo assay
# Details: not given
# Chain of Cytochrome P450 2C9 (P11712 whole entry): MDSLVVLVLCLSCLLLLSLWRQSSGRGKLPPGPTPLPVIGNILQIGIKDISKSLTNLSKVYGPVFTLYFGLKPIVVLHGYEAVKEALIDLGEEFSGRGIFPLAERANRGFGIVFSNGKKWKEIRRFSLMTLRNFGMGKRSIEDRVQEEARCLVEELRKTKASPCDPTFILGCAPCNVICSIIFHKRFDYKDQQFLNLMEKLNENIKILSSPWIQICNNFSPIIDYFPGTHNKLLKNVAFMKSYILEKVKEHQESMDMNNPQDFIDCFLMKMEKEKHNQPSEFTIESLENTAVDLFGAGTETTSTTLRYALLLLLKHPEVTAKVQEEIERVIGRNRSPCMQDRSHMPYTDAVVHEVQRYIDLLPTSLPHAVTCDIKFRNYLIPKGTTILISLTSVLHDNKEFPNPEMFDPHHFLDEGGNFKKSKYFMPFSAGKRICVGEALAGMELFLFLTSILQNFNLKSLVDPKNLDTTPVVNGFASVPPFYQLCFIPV
row,Compound,IC50
1,Nc1nc2ccc(C(=O)N(Cc3ccccc3)Cc3ccc(Cl)c(Cl)c3)cc2s1,< 10 µM
2,Nc1nc2ccc(C(=O)NCCc3c[nH]c4ccccc34)cc2s1,> 25 µM
3,COC(=O)c1ccc(CS(=O)(=O)c2ccc3nc(N)sc3c2)cc1,10 to 25 µM
4,Nc1nc2ccc(C(=O)NC(c3ccccc3)c3ccccc3)cc2s1,< 10 µM

# Target: T1, Pteridine reductase 1 (Leishmania major, UniProt Q01782)
# T1 sequence (Q01782 whole entry): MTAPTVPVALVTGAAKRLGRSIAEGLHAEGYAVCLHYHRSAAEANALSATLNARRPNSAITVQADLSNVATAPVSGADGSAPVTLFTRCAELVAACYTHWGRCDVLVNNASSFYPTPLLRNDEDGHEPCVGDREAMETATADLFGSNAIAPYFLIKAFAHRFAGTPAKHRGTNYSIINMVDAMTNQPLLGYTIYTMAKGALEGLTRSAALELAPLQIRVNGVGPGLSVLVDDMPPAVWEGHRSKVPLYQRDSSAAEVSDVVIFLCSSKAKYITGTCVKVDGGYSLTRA
# Assay: Inhibition of Leishmania major pteridine reductase 1 using di-hydrobiopterine as substrate in presence of NADPH
# Details: not given
# Method in brief: (§1)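 Photometric PTR1 assay with NADPH and dihydrobiopterin substrate. H₄B formation is coupled non-enzymatically to cytochrome c reduction, read as signal increase at 550 nm.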
row,Compound,IC50
1,Nc1nc2ccc(C(=O)N(Cc3ccccc3)Cc3ccc(Cl)c(Cl)c3)cc2s1,Not Active
2,Nc1nc2ccc(C(=O)NCCc3c[nH]c4ccccc34)cc2s1,Not Active

# Same assay, conditions: read-out: IC50
row,Compound,IC50
1,COC(=O)c1ccc(CS(=O)(=O)c2ccc3nc(N)sc3c2)cc1,65.9 µM
2,Nc1nc2ccc(C(=O)NC(c3ccccc3)c3ccccc3)cc2s1,88.5 µM

# Target: T2, Pteridine reductase 1 (Leishmania major) (UniProt Q01782)
# T2 sequence (whole entry): T1 sequence (Q01782 whole entry)
# Assay: Inhibition of Leishmania major pteridine reductase 1 at 50 uM using di-hydrobiopterine as substrate in presence of NADPH relative to control
# Details: not given
# Method in brief: as §1
row,Compound,inhibition
1,Nc1nc2ccc(C(=O)N(Cc3ccccc3)Cc3ccc(Cl)c(Cl)c3)cc2s1,inactive
2,Nc1nc2ccc(C(=O)NCCc3c[nH]c4ccccc34)cc2s1,inactive
3,COC(=O)c1ccc(CS(=O)(=O)c2ccc3nc(N)sc3c2)cc1,> 60%
4,Nc1nc2ccc(C(=O)NC(c3ccccc3)c3ccccc3)cc2s1,> 60%

# Target: Voltage-gated inwardly rectifying potassium channel KCNH2 (Homo sapiens, UniProt Q12809)
# Assay: Displacement of Tracer Red from human ERG by fluorescence polarization assay
# Details: not given
# Chain of Voltage-gated inwardly rectifying potassium channel KCNH2 (Q12809 whole entry): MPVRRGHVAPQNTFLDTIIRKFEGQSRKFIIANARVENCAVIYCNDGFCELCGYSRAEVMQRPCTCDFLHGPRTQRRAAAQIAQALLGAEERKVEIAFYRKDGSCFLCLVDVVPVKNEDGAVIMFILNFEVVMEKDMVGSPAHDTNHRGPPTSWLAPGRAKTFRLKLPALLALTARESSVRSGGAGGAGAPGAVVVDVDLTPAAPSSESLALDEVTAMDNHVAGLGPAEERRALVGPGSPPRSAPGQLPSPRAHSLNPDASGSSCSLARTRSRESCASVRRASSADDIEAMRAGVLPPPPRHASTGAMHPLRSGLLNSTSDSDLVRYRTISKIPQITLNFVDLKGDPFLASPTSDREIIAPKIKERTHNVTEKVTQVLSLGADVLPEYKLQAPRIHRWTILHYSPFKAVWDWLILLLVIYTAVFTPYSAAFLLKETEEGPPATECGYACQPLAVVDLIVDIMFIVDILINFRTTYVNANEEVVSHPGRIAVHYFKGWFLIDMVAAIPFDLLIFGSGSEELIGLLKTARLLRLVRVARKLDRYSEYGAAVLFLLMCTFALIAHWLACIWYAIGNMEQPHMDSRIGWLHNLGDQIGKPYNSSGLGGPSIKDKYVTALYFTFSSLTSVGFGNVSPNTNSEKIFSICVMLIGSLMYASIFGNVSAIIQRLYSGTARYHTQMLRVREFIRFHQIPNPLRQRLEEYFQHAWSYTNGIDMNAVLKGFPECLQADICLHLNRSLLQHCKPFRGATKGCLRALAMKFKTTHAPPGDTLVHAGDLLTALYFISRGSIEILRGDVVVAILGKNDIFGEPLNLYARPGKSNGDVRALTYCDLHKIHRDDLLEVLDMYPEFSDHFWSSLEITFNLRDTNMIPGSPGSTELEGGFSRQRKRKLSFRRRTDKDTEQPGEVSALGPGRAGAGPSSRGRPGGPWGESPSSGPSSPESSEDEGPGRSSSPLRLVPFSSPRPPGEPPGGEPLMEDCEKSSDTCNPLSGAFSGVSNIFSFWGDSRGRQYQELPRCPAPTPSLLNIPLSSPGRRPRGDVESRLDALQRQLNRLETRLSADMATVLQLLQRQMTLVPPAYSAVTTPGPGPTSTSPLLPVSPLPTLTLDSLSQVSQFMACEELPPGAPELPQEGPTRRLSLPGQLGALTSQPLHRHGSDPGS
row,Compound,IC50
1,Nc1nc2ccc(C(=O)N(Cc3ccccc3)Cc3ccc(Cl)c(Cl)c3)cc2s1,> 25 µM
2,Nc1nc2ccc(C(=O)NCCc3c[nH]c4ccccc34)cc2s1,> 25 µM
3,COC(=O)c1ccc(CS(=O)(=O)c2ccc3nc(N)sc3c2)cc1,> 25 µM
4,Nc1nc2ccc(C(=O)NC(c3ccccc3)c3ccccc3)cc2s1,> 25 µM

# Target: Cytochrome P450 3A4 (Homo sapiens, UniProt P08684)
# Assay: Inhibition of human CYP3A4 expressed in baculovirus infected insect cells using beetle D-luciferin as substrate preincubated for 30 mins followed by NADPH addition and measured after 30 mins by CYP450-Glo assay
# Details: not given
# Chain of Cytochrome P450 3A4 (P08684 whole entry): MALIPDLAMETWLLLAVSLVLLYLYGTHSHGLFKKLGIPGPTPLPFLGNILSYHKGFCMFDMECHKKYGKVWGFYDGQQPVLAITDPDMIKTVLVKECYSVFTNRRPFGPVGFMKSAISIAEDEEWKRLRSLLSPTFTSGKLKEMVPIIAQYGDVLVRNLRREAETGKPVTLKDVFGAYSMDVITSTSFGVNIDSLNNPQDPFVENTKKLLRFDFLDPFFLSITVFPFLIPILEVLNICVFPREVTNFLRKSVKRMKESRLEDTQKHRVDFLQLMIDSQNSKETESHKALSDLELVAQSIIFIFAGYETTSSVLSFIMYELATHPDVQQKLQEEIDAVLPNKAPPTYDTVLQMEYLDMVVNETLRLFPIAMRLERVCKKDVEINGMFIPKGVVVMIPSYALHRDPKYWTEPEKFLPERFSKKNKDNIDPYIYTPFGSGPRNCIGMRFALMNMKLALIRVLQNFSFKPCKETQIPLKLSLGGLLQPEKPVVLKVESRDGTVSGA
row,Compound,IC50
1,Nc1nc2ccc(C(=O)N(Cc3ccccc3)Cc3ccc(Cl)c(Cl)c3)cc2s1,< 10 µM
2,Nc1nc2ccc(C(=O)NCCc3c[nH]c4ccccc34)cc2s1,> 25 µM
3,COC(=O)c1ccc(CS(=O)(=O)c2ccc3nc(N)sc3c2)cc1,10 to 25 µM
4,Nc1nc2ccc(C(=O)NC(c3ccccc3)c3ccccc3)cc2s1,< 10 µM

# Test system: Trypanosoma cruzi
# Assay: Growth inhibition of trypomastigote form of Trypanosoma cruzi Y infected in human U2OS cells at 50 uM measured after 72 hrs by DRAQ5 DNA dye based confocal microscopic analysis relative to control
# Type: organism-based
# Details: Trypanosoma cruzi, Y, U2OS, read-out: GI
row,Compound,inhibition at 50 µM
1,Nc1nc2ccc(C(=O)N(Cc3ccccc3)Cc3ccc(Cl)c(Cl)c3)cc2s1,62.1%
2,Nc1nc2ccc(C(=O)NCCc3c[nH]c4ccccc34)cc2s1,1.64%
3,Nc1nc2ccc(C(=O)NC(c3ccccc3)c3ccccc3)cc2s1,37.8%

# Same assay, conditions: trypanosoma cruzi, 50 µM
row,Compound,growth inhibition (GI)
1,COC(=O)c1ccc(CS(=O)(=O)c2ccc3nc(N)sc3c2)cc1,Non-Toxic

# Test system: Trypanosoma brucei
# Assay: Growth inhibition of Trypanosoma brucei bloodstream forms at 10 uM measured after 72 hrs by resazurin-based fluorescence assay relative to control
# Type: organism-based
# Details: Trypanosoma brucei, read-out: GI
row,Compound,inhibition at 10 µM
1,Nc1nc2ccc(C(=O)N(Cc3ccccc3)Cc3ccc(Cl)c(Cl)c3)cc2s1,26%
2,Nc1nc2ccc(C(=O)NCCc3c[nH]c4ccccc34)cc2s1,27%
3,COC(=O)c1ccc(CS(=O)(=O)c2ccc3nc(N)sc3c2)cc1,14%
4,Nc1nc2ccc(C(=O)NC(c3ccccc3)c3ccccc3)cc2s1,10%

# Test system: not listed separately
# Assay: Cytotoxicity against human U2OS cells assessed as reduction in cell number
# Type: cell-based
# Details: not given
row,Compound,GI50
1,Nc1nc2ccc(C(=O)N(Cc3ccccc3)Cc3ccc(Cl)c(Cl)c3)cc2s1,> 25 µM
2,Nc1nc2ccc(C(=O)NCCc3c[nH]c4ccccc34)cc2s1,> 25 µM
3,COC(=O)c1ccc(CS(=O)(=O)c2ccc3nc(N)sc3c2)cc1,> 25 µM
4,Nc1nc2ccc(C(=O)NC(c3ccccc3)c3ccccc3)cc2s1,> 25 µM

# Test system: not listed separately
# Assay: Cytotoxicity against human THP1 cells after 72 hrs by MTT assay
# Type: cell-based, THP-1
# Details: read-out: NOAEL
row,Compound,MNTC at 72 h
1,Nc1nc2ccc(C(=O)N(Cc3ccccc3)Cc3ccc(Cl)c(Cl)c3)cc2s1,> 25 µM
2,Nc1nc2ccc(C(=O)NCCc3c[nH]c4ccccc34)cc2s1,> 25 µM
3,COC(=O)c1ccc(CS(=O)(=O)c2ccc3nc(N)sc3c2)cc1,> 25 µM
4,Nc1nc2ccc(C(=O)NC(c3ccccc3)c3ccccc3)cc2s1,> 25 µM

# Target: T3, Cytochrome P450 1A2 (Homo sapiens, UniProt P05177)
# T3 sequence (P05177 whole entry): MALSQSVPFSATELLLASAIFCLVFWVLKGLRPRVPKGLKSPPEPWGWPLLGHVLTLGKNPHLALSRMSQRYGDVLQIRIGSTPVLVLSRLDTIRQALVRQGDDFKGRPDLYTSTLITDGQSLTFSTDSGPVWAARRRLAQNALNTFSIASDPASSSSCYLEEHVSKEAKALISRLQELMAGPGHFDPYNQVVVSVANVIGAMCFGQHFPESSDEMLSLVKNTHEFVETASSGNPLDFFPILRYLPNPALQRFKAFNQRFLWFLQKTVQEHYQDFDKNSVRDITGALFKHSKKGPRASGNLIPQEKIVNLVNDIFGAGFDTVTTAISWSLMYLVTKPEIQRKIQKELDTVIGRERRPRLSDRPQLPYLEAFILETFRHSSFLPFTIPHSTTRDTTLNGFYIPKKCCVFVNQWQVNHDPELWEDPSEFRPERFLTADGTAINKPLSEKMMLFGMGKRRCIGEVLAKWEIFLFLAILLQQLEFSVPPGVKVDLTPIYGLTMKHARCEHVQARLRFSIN
# Assay: Inhibition of human CYP1A2 expressed in baculovirus infected insect cells using beetle D-luciferin as substrate preincubated for 30 mins followed by NADPH addition and measured after 30 mins by CYP450-Glo assay
# Details: not given
row,Compound,IC50
1,Nc1nc2ccc(C(=O)N(Cc3ccccc3)Cc3ccc(Cl)c(Cl)c3)cc2s1,> 25 µM
2,Nc1nc2ccc(C(=O)NCCc3c[nH]c4ccccc34)cc2s1,> 25 µM
3,COC(=O)c1ccc(CS(=O)(=O)c2ccc3nc(N)sc3c2)cc1,> 25 µM
4,Nc1nc2ccc(C(=O)NC(c3ccccc3)c3ccccc3)cc2s1,> 25 µM

# Test system: Leishmania infantum
# Assay: Growth inhibition of luciferase expressing Leishmania infantum axenic amastigotes infected in human THP1 cells at 10 uM measured after 72 hrs by steady-glo luminescence assay relative to control
# Type: organism-based
# Details: Leishmania infantum, THP-1, 72 h; read-out: GI
row,Compound,inhibition at 10 µM
1,COC(=O)c1ccc(CS(=O)(=O)c2ccc3nc(N)sc3c2)cc1,12%
2,Nc1nc2ccc(C(=O)NC(c3ccccc3)c3ccccc3)cc2s1,15%

# Same assay, conditions: leishmania infantum, 72 h, 10 µM
row,Compound,growth inhibition (GI)
1,Nc1nc2ccc(C(=O)N(Cc3ccccc3)Cc3ccc(Cl)c(Cl)c3)cc2s1,Non-Toxic
2,Nc1nc2ccc(C(=O)NCCc3c[nH]c4ccccc34)cc2s1,Non-Toxic

# Target: Cytochrome P450 2D6 (Homo sapiens, UniProt P10635)
# Assay: Inhibition of human CYP2D6 expressed in baculovirus infected insect cells using beetle D-luciferin as substrate preincubated for 30 mins followed by NADPH addition and measured after 30 mins by CYP450-Glo assay
# Details: not given
# Chain of Cytochrome P450 2D6 (P10635 whole entry): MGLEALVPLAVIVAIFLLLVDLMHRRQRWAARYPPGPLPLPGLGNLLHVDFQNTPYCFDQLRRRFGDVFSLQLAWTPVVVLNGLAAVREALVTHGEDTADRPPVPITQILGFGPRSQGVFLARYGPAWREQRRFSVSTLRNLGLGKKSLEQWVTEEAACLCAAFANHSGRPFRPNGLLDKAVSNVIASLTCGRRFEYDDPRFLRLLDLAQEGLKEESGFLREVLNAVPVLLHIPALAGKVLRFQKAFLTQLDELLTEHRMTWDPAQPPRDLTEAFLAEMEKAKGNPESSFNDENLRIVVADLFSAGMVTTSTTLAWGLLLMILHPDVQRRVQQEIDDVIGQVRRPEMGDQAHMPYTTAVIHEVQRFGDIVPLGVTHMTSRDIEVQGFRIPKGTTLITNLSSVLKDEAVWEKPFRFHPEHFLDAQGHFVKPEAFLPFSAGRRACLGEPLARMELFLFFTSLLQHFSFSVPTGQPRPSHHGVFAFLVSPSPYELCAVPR
row,Compound,IC50
1,Nc1nc2ccc(C(=O)N(Cc3ccccc3)Cc3ccc(Cl)c(Cl)c3)cc2s1,< 10 µM
2,Nc1nc2ccc(C(=O)NCCc3c[nH]c4ccccc34)cc2s1,> 25 µM
3,COC(=O)c1ccc(CS(=O)(=O)c2ccc3nc(N)sc3c2)cc1,< 10 µM
4,Nc1nc2ccc(C(=O)NC(c3ccccc3)c3ccccc3)cc2s1,< 10 µM

# Target: not listed separately
# Assay: Inhibition of N-terminal His-tagged Trypanosoma brucei pteridine reductase 1 using di-hydrobiopterine as substrate measured at 1 min interval for 50 mins in presence of NADPH
# Details: not given
# Method in brief: as §1
row,Compound,IC50
1,Nc1nc2ccc(C(=O)N(Cc3ccccc3)Cc3ccc(Cl)c(Cl)c3)cc2s1,12 µM
2,Nc1nc2ccc(C(=O)NCCc3c[nH]c4ccccc34)cc2s1,23.3 µM
3,COC(=O)c1ccc(CS(=O)(=O)c2ccc3nc(N)sc3c2)cc1,> 100 µM
4,Nc1nc2ccc(C(=O)NC(c3ccccc3)c3ccccc3)cc2s1,18.5 µM

# Target: Cytochrome P450 2C19 (Homo sapiens, UniProt P33261)
# Assay: Inhibition of human CYP2C19 expressed in baculovirus infected insect cells using beetle D-luciferin as substrate preincubated for 30 mins followed by NADPH addition and measured after 30 mins by CYP450-Glo assay
# Details: not given
# Chain of Cytochrome P450 2C19 (P33261 whole entry): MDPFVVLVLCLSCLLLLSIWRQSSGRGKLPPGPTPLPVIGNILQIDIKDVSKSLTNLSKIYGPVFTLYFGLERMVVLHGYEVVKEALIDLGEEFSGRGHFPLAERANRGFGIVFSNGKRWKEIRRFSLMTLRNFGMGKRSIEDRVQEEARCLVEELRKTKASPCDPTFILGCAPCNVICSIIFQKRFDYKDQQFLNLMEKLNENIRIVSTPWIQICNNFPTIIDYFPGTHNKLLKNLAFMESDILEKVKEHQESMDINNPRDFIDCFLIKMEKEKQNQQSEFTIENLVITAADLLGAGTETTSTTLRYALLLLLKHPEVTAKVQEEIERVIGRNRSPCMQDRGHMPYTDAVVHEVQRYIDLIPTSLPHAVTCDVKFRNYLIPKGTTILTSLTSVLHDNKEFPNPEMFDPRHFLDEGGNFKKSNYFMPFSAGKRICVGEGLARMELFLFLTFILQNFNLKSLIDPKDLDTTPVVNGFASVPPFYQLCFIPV
row,Compound,IC50
1,Nc1nc2ccc(C(=O)N(Cc3ccccc3)Cc3ccc(Cl)c(Cl)c3)cc2s1,< 10 µM
2,Nc1nc2ccc(C(=O)NCCc3c[nH]c4ccccc34)cc2s1,10 to 25 µM
3,COC(=O)c1ccc(CS(=O)(=O)c2ccc3nc(N)sc3c2)cc1,< 10 µM
4,Nc1nc2ccc(C(=O)NC(c3ccccc3)c3ccccc3)cc2s1,< 10 µM

# Test system: not listed separately
# Assay: Cytotoxicity against human A549 cells after 48 hrs by Celltiter-glo assay
# Type: cell-based
# Details: not given
row,Compound,GI50 at 48 h
1,Nc1nc2ccc(C(=O)N(Cc3ccccc3)Cc3ccc(Cl)c(Cl)c3)cc2s1,> 25 µM
2,Nc1nc2ccc(C(=O)NCCc3c[nH]c4ccccc34)cc2s1,> 25 µM
3,COC(=O)c1ccc(CS(=O)(=O)c2ccc3nc(N)sc3c2)cc1,> 25 µM
4,Nc1nc2ccc(C(=O)NC(c3ccccc3)c3ccccc3)cc2s1,> 25 µM

# Test system: Trypanosoma brucei
# Assay: Inhibition of N-terminal His-tagged Trypanosoma brucei pteridine reductase 1 at 50 uM using di-hydrobiopterine as substrate measured at 1 min interval for 50 mins in presence of NADPH relative to control
# Details: not given
# Method in brief: as §1
row,Compound,inhibition
1,Nc1nc2ccc(C(=O)N(Cc3ccccc3)Cc3ccc(Cl)c(Cl)c3)cc2s1,> 60%
2,Nc1nc2ccc(C(=O)NCCc3c[nH]c4ccccc34)cc2s1,> 60%
3,COC(=O)c1ccc(CS(=O)(=O)c2ccc3nc(N)sc3c2)cc1,> 60%
4,Nc1nc2ccc(C(=O)NC(c3ccccc3)c3ccccc3)cc2s1,> 60%

# Test system: not listed separately
# Assay: Mitochondrial toxicity in human 786-O cells measured after 6 hrs by MitoTracker Red chloromethyl-X-rosamine based assay
# Type: cell-based, 786-0
# Details: not given
row,Compound,IC50 at 6 h
1,Nc1nc2ccc(C(=O)N(Cc3ccccc3)Cc3ccc(Cl)c(Cl)c3)cc2s1,10 to 25 µM
2,Nc1nc2ccc(C(=O)NCCc3c[nH]c4ccccc34)cc2s1,> 25 µM
3,COC(=O)c1ccc(CS(=O)(=O)c2ccc3nc(N)sc3c2)cc1,> 25 µM
4,Nc1nc2ccc(C(=O)NC(c3ccccc3)c3ccccc3)cc2s1,> 25 µM
